By EC50 is commonly meant the concentration giving half of the maximal effect.

The test system of data set [1] is CFTR-deficient mice. To be noted: cited from earlier work.
Data set [2] is described as follows: Stability in simulated gastric fluid. Conditions: 10 μM, pH 2, 37°C, 3 hour. Format: physicochemical. The procedure, abridged:
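Test compound (10 μM) was incubated 0 or 3 h at 37°C in simulated gastric fluid (NaCl, 0.7% HCl, pH 2). Remaining compound was measured by LC/MS chromatography. n=3.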

The target in data set [3] is T1, human wild-type CFTR (Homo sapiens, UniProt P13569). As to the kind of experiment: Inside-out patch-clamp. Format: biochemical. To be noted: 1 μM, after submaximal ATP and catalytic subunit of protein kinase A. The procedure, abridged: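 Inside-out macro-patches were taken from FRT cells stably expressing human wild-type CFTR using large pipette tips (3–5 MΩ). Pipette: 150 mM NMDG-Cl, 3 CaCl2, 2 MgCl2, 10 Na-HEPES, pH 7.3. Test compound (1 μM) followed. Steps of 600 ms ran −100 to +100 mV in 20 mV increments from −60 mV holding, 4 s apart; filtered 1 kHz, sampled 5 kHz. Three experiment sets.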
T1 sequence (P13569 whole entry): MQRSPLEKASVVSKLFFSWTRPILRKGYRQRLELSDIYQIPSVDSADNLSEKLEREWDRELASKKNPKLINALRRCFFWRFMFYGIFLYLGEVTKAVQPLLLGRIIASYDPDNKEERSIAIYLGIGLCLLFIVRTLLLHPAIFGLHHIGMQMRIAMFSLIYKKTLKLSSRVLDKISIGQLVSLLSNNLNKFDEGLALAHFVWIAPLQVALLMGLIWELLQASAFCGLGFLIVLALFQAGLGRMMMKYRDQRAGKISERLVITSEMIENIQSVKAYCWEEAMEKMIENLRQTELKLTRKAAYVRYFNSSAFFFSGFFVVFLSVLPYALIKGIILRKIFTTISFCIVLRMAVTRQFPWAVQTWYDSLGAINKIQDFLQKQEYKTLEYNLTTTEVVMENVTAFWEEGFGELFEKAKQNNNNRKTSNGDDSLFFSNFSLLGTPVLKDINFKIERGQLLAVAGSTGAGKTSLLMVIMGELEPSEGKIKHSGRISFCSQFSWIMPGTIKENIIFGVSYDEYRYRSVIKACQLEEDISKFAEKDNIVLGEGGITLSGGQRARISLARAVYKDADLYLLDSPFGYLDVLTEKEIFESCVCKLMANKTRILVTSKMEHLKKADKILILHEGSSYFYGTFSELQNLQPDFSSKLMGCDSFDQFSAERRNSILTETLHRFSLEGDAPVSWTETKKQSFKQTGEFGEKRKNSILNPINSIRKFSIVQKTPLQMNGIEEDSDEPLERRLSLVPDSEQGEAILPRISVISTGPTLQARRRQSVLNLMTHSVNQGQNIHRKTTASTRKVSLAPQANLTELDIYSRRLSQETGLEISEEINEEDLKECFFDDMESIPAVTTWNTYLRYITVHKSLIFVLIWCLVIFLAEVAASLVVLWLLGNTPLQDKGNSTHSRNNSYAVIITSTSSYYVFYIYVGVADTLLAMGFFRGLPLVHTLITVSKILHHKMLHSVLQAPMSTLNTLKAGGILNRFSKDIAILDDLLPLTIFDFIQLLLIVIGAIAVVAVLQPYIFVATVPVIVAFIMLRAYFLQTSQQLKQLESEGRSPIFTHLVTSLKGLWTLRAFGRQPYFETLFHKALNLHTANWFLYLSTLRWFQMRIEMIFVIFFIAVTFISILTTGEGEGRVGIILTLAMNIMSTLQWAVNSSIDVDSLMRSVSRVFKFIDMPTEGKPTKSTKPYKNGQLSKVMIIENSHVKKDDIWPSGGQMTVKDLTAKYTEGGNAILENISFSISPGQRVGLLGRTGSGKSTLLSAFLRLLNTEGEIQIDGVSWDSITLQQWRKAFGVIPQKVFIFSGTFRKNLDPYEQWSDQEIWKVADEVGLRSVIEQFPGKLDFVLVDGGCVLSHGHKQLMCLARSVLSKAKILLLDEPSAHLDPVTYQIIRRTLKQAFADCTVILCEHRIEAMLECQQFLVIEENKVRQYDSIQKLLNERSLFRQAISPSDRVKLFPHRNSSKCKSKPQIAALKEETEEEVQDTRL
On the technique in general: Patch clamp records ionic current or voltage across a cell membrane.

Data set [4] has as its target T1, human wild-type CFTR. Briefly: Plate reader assay of CFTR activity. To be noted: read-out: EC50 CFTR activation; as stated in abstract. Format: cell-based. An outline of the steps: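 FRT cells co-expressing human wild-type CFTR and YFP-H148Q were plated at 20,000 cells/well and used 24–48 h later. After 3 PBS washes, cells were incubated 10 min with test compound plus 125 nM forskolin. Fluorescence was recorded 2 s at baseline, then 12 s after adding PBS with 137 mM Cl⁻ replaced by I⁻. Initial iodide influx rate came from exponential regression. EC50 was taken from full concentration-dependence data, n=3.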

Data set [5] has as its system enteroids generated from normal human duodenum and jejunum. As to the kind of experiment: Swelling measurements in human enteroids. Format: cell-based. The procedure, abridged:
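Enteroids came from adult duodenal/jejunal endoscopic biopsies, grown on coverglass dishes. Medium was replaced with Advanced DMEM/F12 and cytoplasm labelled with calcein green-AM, 1 h at 37°C. Forskolin was added, […], and/or test compound at 5 μM; test compound went in 10 min before forskolin when combined. Confocal images were taken every 10 min at 37°C, 5% CO2. Result was percent increase in enteroid area over initial area, e.g. at 40 min.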

Data set [6] concerns C3H/HeOuJ mice. Briefly: Wild-type control mice. Conditions: 10 mg/kg. Format: in vivo. An outline of the steps: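 Female C3H/HeJ (Tlr4 mutant, chronically constipated) and background C3H/HeOuJ mice, 8–11 weeks, were studied as paired animals. They received test compound 10 mg/kg orally in saline with 5% DMSO and 10% Kolliphor HS 15, or vehicle, at zero time, then went into metabolic cages. Stool was collected 4 h for weight, pellet count and water content ([wet − dry]/wet after drying 80°C, 24 h). n=10 mice/group.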

For data set [7], the system named is cellular cGMP. Briefly: cGMP immunoassay in FRT cells. Format: cell-based, rat. To be noted: 10 μM, 10 min. An outline of the steps:
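FRT cells received 10 μM test compound or vehicle for 10 min at 37°C. They were lysed by freeze-thaw and cleared by centrifugation (600g, 10 min, 4°C). cGMP was measured by immunoassay.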

For data set [8] the following is noted: mice, rapid hepatic metabolism; cited from earlier work.
Data set [9] has as its system loperamide-induced constipation. As to the kind of experiment: Loperamide-induced mouse model of constipation. It is filed as in vivo, mice. The procedure, abridged: (§1)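 Female CD1 mice, 8–10 weeks, were made constipated with loperamide 0.3 mg/kg ip or scopolamine 0.5 mg/kg ip. Test compound 10 mg/kg (saline with 5% DMSO and 10% Kolliphor HS 15) or vehicle was given ip or orally, 1 h before or 1 h after the inducer. Mice sat in metabolic cages with food and water. Stool was collected 3 h for weight, pellet number and water content (dried 80°C, 24 h). n=4 mice/group.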

The conditions of data set [10]: cited from earlier work.
For data set [11], the system named is cellular cAMP. Briefly: cAMP immunoassay in FRT cells. Format: cell-based, rat. Conditions: 10 μM, 10 min, alone or with 90 nM forskolin. The procedure, abridged:
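FRT cells in 12-well plates received vehicle, 10 μM test compound with or without 90 nM forskolin, or 20 μM forskolin alone, for 10 min at 37°C. Cells were lysed by freeze-thaw and centrifuged (600g, 10 min, 4°C). cAMP was measured by immunoassay.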

Data set [12] relates to cellular cAMP. Conditions: cited from earlier work.
The test system of data set [13] is C3H/HeJ mice. As to the kind of experiment: Genetic mouse model of chronic constipation. Format: in vivo.
A short description of data set [14]: In vitro metabolic stability in human liver microsomes. Format: in vitro ADME. To be noted: 1 mM NADPH, 37°C. An outline of the steps: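 Test compound was incubated at 37°C for specified times with human liver microsomes (1 mg protein/mL) in 100 mM potassium phosphate with 1 mM NADPH. Samples were chilled on ice and extracted with ice-cold ethyl acetate. Supernatant was dried, redissolved in acetonitrile:water 3:1 and quantified by LC/MS: 5–95% acetonitrile gradient over 16 min, 0.2 mL/min, ESI(+), m/z 100–1500.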
A general note: Liver microsomes are a subcellular fraction often used to study metabolism.

Data set [15] has as its system cytoplasmic Ca^2+. As to the kind of experiment: Cytoplasmic calcium measurement. It is filed as cell-based, rat. Conditions: 10 μM, 2 min, added alone. An outline of the steps: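 FRT cells were loaded with Fluo-4 NW 48 h after plating. They were pretreated 2 min with 10 μM test compound or vehicle, then given 100 μM ATP as calcium agonist. Cytoplasmic Ca2+ was read as Fluo-4 fluorescence (ex/em 494/516 nm) in a plate reader with syringe pumps.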

Data set [16] has as its system loperamide-induced constipation. Conditions: cited from earlier work.
For data set [17], the target named is T1, human wild-type CFTR. Briefly: Whole-cell patch-clamp in FRT cells. It is filed as cell-based.
Data set [18] deals with scopolamine-induced constipation. As to the kind of experiment: Scopolamine-induced mouse model of acute constipation. It is filed as in vivo, mice. An outline of the steps:
as §1

Several values for one entry are separate records, joined by “and”; a condition that tells them apart may be missing. Equal entries are not always repeated.

`Nc1ccc([N+](=O)[O-])cc1-c1nc2ccccc2n(Cc2ccccc2)c1=O` [CFTRact-J027]: the “Effect in CFTR-deficient mice” value in data set [1] is given as “no effect”. Further, in data set [2], the “Stability in simulated gastric fluid” value is “no compound degradation”. The “CFTR activity in inside-out patch” value in data set [3] is “strongly increased CFTR activity”. In addition, in [4], the EC50 was around 200 nM. In addition, in [5] (5 μM, 40 minutes, human jejunal enteroids, no forskolin), the “Enteroid size, compound alone” value is “Little or no change”. The “Enteroid swelling response to low forskolin after pretreatment” value in data set [5] (0.1 or 0.2 μM forskolin, pretreatment 10 minutes with CFTRact-J027, duodenum and jejunum) was “increased”. In addition, in data set [5] (human enteroids), the “Swelling response relative to maximal (5 μM) forskolin” value is reported as “approximately 50%”. Moreover, the “Stool parameters or whole-gut transit time in wild-type control mice” value in data set [6] is “did not affect”. The “Cellular cGMP” value in data set [7] is “did not elevate cellular cGMP”. In addition, the “Systemic exposure following oral administration” value in data set [8] is “minimal systemic exposure”. Besides, the “Efficacy on stool parameters, given after development of constipation” value was “effective” in [9] (10 mg/kg ip, 1 hour after loperamide 0.3 mg/kg ip) and “effective” in [18] (10 mg/kg ip, 1 hour after scopolamine). The “Efficacy on stool parameters, given orally after development of constipation” value is “not effective” in data set [9] (10 mg/kg po, 1 hour after loperamide) and “not effective” in data set [18] (10 mg/kg po, 1 hour after scopolamine). For the same molecule, in [10] (chronic oral high-dose, mice), the “Blood counts, serum chemistries, and lung water content” value is “no effect”. The Toxicity result in data set [10] was “showed no toxicity”. Further, the “Cellular cAMP” value in data set [11] was “did not elevate cellular cAMP”. In addition, in [12], the “Cellular cAMP concentration (prior data)” value was “does not elevate cellular cAMP concentration”. Besides, in data set [13] (10 mg/kg ip), the Whole-gut transit time result is “normalized”. Besides, the “4-hour stool weight, pellet number, and water content” value in [13] (10 mg/kg oral) is “to the level of wild-type controls”. In addition, in data set [14] (1 mg protein/mL, CFTRact-J027 as printed), the “Elimination half-life in human hepatic microsomes” value is ~ 35 min and 35 min. The “Compound remaining at 60 minutes” value in data set [14] (human hepatic microsomes) was determined as 34%. Besides, the “Cytoplasmic Ca^2+” value in data set [15] is “nor did it elevate cytoplasmic Ca^2+”. For the same molecule, the “Stool output, stool water content, and intestinal transit” value in data set [16] (acute constipation produced by loperamide) was “normalized”. Also, the “ED50 orally administered, loperamide model” value in data set [16] (oral, mice) is 0.5 mg/kg. Also, the “Increase of CFTR activity (whole-cell current)” value in data set [17] (1 μM extracellular, after 150 nM forskolin (~25% maximal stimulation)) was “more than 4 fold”. Besides, the “Stool parameters (3-hour stool weight, pellet number, water content)” value in data set [18] (10 mg/kg po, 1 hour before scopolamine 0.5 mg/kg ip) is reported as “normalization of stool parameters”. The molecule also gave a Duration of effect in data set [18] (in mice) of 3 to 4 h.
For `C=C[C@@]1(C)CC(=O)[C@]2(O)[C@@]3(C)[C@@H](O)CCC(C)(C)[C@@H]3[C@H](O)[C@H](OC(C)=O)[C@@]2(C)O1` [forskolin, reference compound], in data set [5] (0.3 μM forskolin, 40 minutes, human jejunal enteroids), the “Enteroid area, forskolin alone” value was “small increase in area”.
As to CFTRinh-172 [reference compound], the “Block of currents activated by forskolin and CFTRact-J027” value in data set [17] (10 μM) is listed as “blocked”.

(Values after PMC5453637 (Translational research : the journal of laboratory and …, 2016).)
